From ChEMBL document CHEMBL1671747, “Efficacy and safety of intravenous peramivir for treatment of seasonal influenza virus infection” (Antimicrob Agents Chemother, 2010)

Columns and labels:
Conditions in all cases: in vivo
[1] = tested on: Plasma; assay: Plasma concentration in human at 600 mg, iv after 36 to 48 hrs; assay type: ADME, organism-based
Summary of the method: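 Subjects received a single IV infusion of 300 or 600 mg (mean 5.0 or 10.0 mg/kg; median infusion 0.63 h). Plasma was sampled just before the infusion ended, and on days 2 and 3. Samples were deproteinized and run on C18 LC/MS-MS. Values are medians at end of infusion, 18–24 h and 36–48 h after infusion.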

[2] = tested on: Homo sapiens; assay: Toxicity in human patient infected with Influenza virus assessed as increase in monocyte at 300 mg, iv; assay type: organism-based
Summary of the method: (§1)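 Adults with seasonal influenza received one intravenous infusion of peramivir (300 or 600 mg) or matching placebo; the median infusion lasted 0.63 h. Blood for haematology, including the white-cell differential, was taken at baseline and on days 3 and 14. Tests were run by blinded technicians. Adverse-event incidence in the 298-subject safety population was compared with placebo by Fisher's exact test.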

[3] = tested on: Homo sapiens; assay: Toxicity in human patient infected with Influenza virus assessed as increase in blood glucose at 300 mg, iv; assay type: organism-based
Summary of the method: (§2)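 One IV dose of 300 or 600 mg or placebo was given to adults with influenza. Blood (hematology, biochemistry) and urine (including NAG, β2- and α1-microglobulin, protein) were sampled at baseline, day 3 and day 14 by blinded technicians. Adverse-event incidence versus placebo was compared by Fisher's exact test.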

[4] = tested on: Homo sapiens; assay: Toxicity in human patient infected with Influenza virus assessed as diarrhea at 300 mg, iv; assay type: organism-based
Summary of the method: (§3)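 Adverse events were recorded after one IV dose of 300 or 600 mg or placebo in adults with influenza. Incidence in each peramivir group was compared with placebo by Fisher's exact test.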

[5] = tested on: Homo sapiens; assay: Toxicity in human patient infected with Influenza virus assessed as increase in lymphocyte at 300 mg, iv; assay type: organism-based; summary of the method: as §2
[6] = tested on: Homo sapiens; assay: Toxicity in human patient infected with Influenza virus assessed as proteinuria at 300 mg, iv; assay type: organism-based
Summary of the method: (§4)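 Subjects received a single intravenous peramivir dose (300 or 600 mg) or placebo, infused over a median of 0.63 h. Urinalysis covered protein, albumin and sediment, among other analytes. Urine was collected at baseline and on days 3 and 14 and tested by blinded technicians. Incidence in the safety population (n = 298 treated) was compared with placebo by Fisher's exact test.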

[7] = tested on: Homo sapiens; assay: Toxicity in human patient infected with Influenza virus assessed as white blood cells-positive urine at 300 mg, iv; assay type: organism-based; summary of the method: as §4
[8] = tested on: Homo sapiens; assay: Toxicity in human patient infected with Influenza virus assessed as beta2 microglobulin in urine at 300 mg, iv; assay type: organism-based; summary of the method: as §2
[9] = tested on: Homo sapiens; assay: Toxicity in human patient infected with Influenza virus assessed as decrease in white blood cell count at 300 mg, iv; assay type: organism-based; summary of the method: as §2
[10] = tested on: Homo sapiens; assay: Toxicity in human patient infected with Influenza virus assessed as increase in blood bilirubin at 300 mg, iv; assay type: organism-based; summary of the method: as §2
[11] = tested on: Homo sapiens; assay: Toxicity in human patient infected with Influenza virus assessed as increase in alanine aminotransferase at 300 mg, iv; assay type: organism-based; summary of the method: as §2
[12] = tested on: Homo sapiens; assay: Toxicity in human patient infected with Influenza virus assessed as increase in aspartate aminotransferase at 300 mg, iv; assay type: organism-based; summary of the method: as §2
[13] = tested on: Homo sapiens; assay: Toxicity in human patient infected with Influenza virus assessed as increase in alpha1 Microglobulin at 300 mg, iv; assay type: organism-based; summary of the method: as §2
[14] = tested on: Homo sapiens; assay: Toxicity in human patient infected with Influenza virus assessed as nausea at 300 mg, iv; assay type: organism-based
Summary of the method: (§5)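 In this randomized trial, subjects received a single intravenous infusion of peramivir (300 mg or 600 mg) or matching placebo; the median infusion lasted 0.63 h. Subjects were followed at visits on days 1, 2 (optional), 3, 5, 9 and 14. Adverse-event incidences across the 298 treated subjects were compared with placebo using Fisher's exact test.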

[15] = tested on: Homo sapiens; assay: Toxicity in human patient infected with Influenza virus assessed as increase in blood lactate dehydrogenase at 300 mg, iv; assay type: organism-based; summary of the method: as §2
[16] = tested on: Homo sapiens; assay: Toxicity in human patient infected with Influenza virus assessed as beta-N-Acetyl-D-glucosaminidase at 300 mg, iv; assay type: organism-based; summary of the method: as §2
[17] = tested on: Homo sapiens; assay: Toxicity in human patient infected with Influenza virus assessed as urine containing albumine at 300 mg, iv; assay type: organism-based; summary of the method: as §4
[18] = tested on: Homo sapiens; assay: Toxicity in human patient infected with Influenza virus assessed as decrease in total Protein at 300 mg, iv; assay type: organism-based; summary of the method: as §2
[19] = tested on: Homo sapiens; assay: Toxicity in human patient infected with Influenza virus assessed as lymphocyte morphology abnormal at 300 mg, iv; assay type: organism-based; summary of the method: as §1
[20] = tested on: Homo sapiens; assay: Toxicity in human patient infected with Influenza virus assessed as nasopharyngitis at 300 mg, iv; assay type: organism-based; summary of the method: as §5
[21] = tested on: Homo sapiens; assay: Toxicity in human patient infected with Influenza virus assessed as increase in blood phosphate at 300 mg, iv; assay type: organism-based; summary of the method: as §2
[22] = tested on: Homo sapiens; assay: Toxicity in human patient infected with Influenza virus assessed as monocyte at 600 mg, iv; assay type: organism-based; summary of the method: as §1
[23] = tested on: Homo sapiens; assay: Toxicity in human patient infected with Influenza virus assessed as increase in blood glucose at 600 mg, iv; assay type: organism-based; summary of the method: as §2
[24] = tested on: Homo sapiens; assay: Toxicity in human patient infected with Influenza virus assessed as diarrhea at 600 mg, iv; assay type: organism-based; summary of the method: as §3
[25] = tested on: Homo sapiens; assay: Toxicity in human patient infected with Influenza virus assessed as increase in lymphocyte at 600 mg, iv; assay type: organism-based; summary of the method: as §2
[26] = tested on: Homo sapiens; assay: Toxicity in human patient infected with Influenza virus assessed as proteinuria at 600 mg, iv; assay type: organism-based; summary of the method: as §4
[27] = tested on: Homo sapiens; assay: Toxicity in human patient infected with Influenza virus assessed as white blood cells-positive urine at 600 mg, iv; assay type: organism-based; summary of the method: as §4
[28] = tested on: Homo sapiens; assay: Toxicity in human patient infected with Influenza virus assessed as beta2 microglobulin in urine at 600 mg, iv; assay type: organism-based; summary of the method: as §2
[29] = tested on: Homo sapiens; assay: Toxicity in human patient infected with Influenza virus assessed as decrease in white blood cell count at 600 mg, iv; assay type: organism-based; summary of the method: as §2
[30] = tested on: Homo sapiens; assay: Toxicity in human patient infected with Influenza virus assessed as increase in blood bilirubin at 600 mg, iv; assay type: organism-based; summary of the method: as §2
[31] = tested on: Homo sapiens; assay: Toxicity in human patient infected with Influenza virus assessed as increase in alanine aminotransferase at 600 mg, iv; assay type: organism-based; summary of the method: as §2
[32] = tested on: Homo sapiens; assay: Toxicity in human patient infected with Influenza virus assessed as increase in aspartate aminotransferase at 600 mg, iv; assay type: organism-based; summary of the method: as §2
[33] = tested on: Homo sapiens; assay: Toxicity in human patient infected with Influenza virus assessed as increase in alpha1 microglobulin at 600 mg, iv; assay type: organism-based; summary of the method: as §2
[34] = tested on: Homo sapiens; assay: Toxicity in human patient infected with Influenza virus assessed as nausea at 600 mg, iv; assay type: organism-based; summary of the method: as §5
[35] = tested on: Homo sapiens; assay: Toxicity in human patient infected with Influenza virus assessed as increase in blood lactate dehydrogenase at 600 mg, iv; assay type: organism-based; summary of the method: as §2

With `CCC(CC)[C@H](NC(C)=O)[C@@H]1[C@H](O)[C@@H](C(=O)O)C[C@H]1NC(=N)N` [PERAMIVIR ANHYDROUS] the Cp [1] was 10.7 ng/mL, the Activity [2] was “Toxic” and the Activity [3] was “Toxic”. For the same compound, the Activity [4] was “Toxic”, the Activity [5] was “Toxic” and the Activity [6] was “Toxic”. For the same compound, the Activity [7] was “Toxic”, the Activity [8] was “Toxic” and the Activity [9] was “Toxic”. The Activity [10] was “Toxic”, the Activity [11] was “Toxic” and the Activity [12] was “Toxic”. For the same compound, the Activity [13] was “Toxic”, the Activity [14] was “Toxic” and the Activity [15] was “Toxic”. The Activity [16] was “Toxic”, the Activity [17] was “Toxic” and the Activity [18] was “Toxic”. The Activity [19] was “Toxic”, the Activity [20] was “Toxic” and the Activity [21] was “Toxic”. The Activity [22] was “Toxic”, the Activity [23] was “Toxic” and the Activity [24] was “Toxic”. The Activity [25] was “Toxic”, the Activity [26] was “Toxic” and the Activity [27] was “Toxic”. For the same compound, the Activity [28] was “Toxic”, the Activity [29] was “Toxic” and the Activity [30] was “Toxic”. The Activity [31] was “Toxic”, the Activity [32] was “Toxic” and the Activity [33] was “Toxic”. The Activity [34] was “Toxic” and the Activity [35] was “Toxic”.
